Measured values taken from ChEMBL document CHEMBL4811241, “Revisiting Pyrazolo[3,4-d]pyrimidine Nucleosides as Anti-Trypanosoma cruzi and Antileishmanial Agents” (J Med Chem, 2021).

Legend:
Leishmania infantum = test: Antileishmanial activity against amastigote form of Leishmania infantum MHOM/MA(BE)/67 infected in Swiss mouse peritoneal macrophages assessed as reduction in parasite growth treated at 2 hrs post-infection and measured after 5 days by Giemsa staining based microscopic analysis; assay type: functional, organism-based; conditions: MHOM/MA(BE)/67, Peritoneal macrophage
Outline: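 Swiss mouse peritoneal macrophages, harvested after 2-day potato-starch stimulation, infected 48 h after plating; compounds added 2 h post-infection.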

[1] = Cytotoxicity against human MRC-5 SV2 cells assessed as reduction in cell growth measured after 3 days by resazurin dye based fluorometric analysis; conditions: time 3 day
[2] = Selectivity index, ratio of CC50 for human MRC-5 SV2 cells to IC50 for antitrypanosomal activity against nifurtimox-sensitive Trypanosoma cruzi Tulahuen CL2 infected in human MRC-5 SV2 cells; assay type: toxicity, cell-based; conditions: read-out: Ratio CC50/IC50
Outline: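 Ratio of MRC-5SV2 CC50 (3-day resazurin assay) to IC50 against T. cruzi amastigotes in MRC-5SV2 cells (7-day CPRG assay).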

[3] = Selectivity index, ratio of CC50 for Swiss mouse peritoneal macrophages to IC50 for antileishmanial activity against amastigote form of Leishmania infantum MHOM/MA(BE)/67 infected in Swiss mouse peritoneal macrophages; assay type: toxicity; conditions: read-out: Ratio CC50/IC50
Outline: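 Ratio of macrophage CC50 to L. infantum amastigote IC50, both taken from the same 5-day macrophage assay.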

[4] = Cytotoxicity against Swiss mouse peritoneal macrophages assessed as cell detachment, lysis and granulation measured after 5 days by microscopic analysis; assay type: cell-based, Peritoneal macrophage; conditions: time 5 day
Outline: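 Scored within the Leishmania macrophage assay over 5 days: detachment, lysis and granulation judged semi-quantitatively by microscopy across at least 500 cells. CC50 derived from % reduction in normal cells versus untreated wells.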

Trypanosoma cruzi = test: Antitrypanosomal activity against nifurtimox-sensitive Trypanosoma cruzi Tulahuen CL2 infected in human MRC-5 SV2 cells assessed as inhibition of parasite growth measured after 7 days by spectrophotometric analysis; assay type: functional, organism-based; conditions: Tulahuen CL2, MRC-5 SV2, 168 h

| SMILES | IC50 (Leishmania infantum) | CC50 at 72 h [1] | selectivity ratio [2] | selectivity ratio [3] | CC50 at 120 h [4] | IC50 (Trypanosoma cruzi) |
| --- | --- | --- | --- | --- | --- | --- |
| Cc1ccc(-c2nn([C@@H]3O[C@H](CO)[C@@H](O)[C@H]3O)c3ncnc(N)c23)s1 | ≥ 32 µM | > 64 µM | > 9 | > 1 | > 64 µM | 7.1 µM |
| Nc1ncnc2c1c(C(=O)Nc1ccccc1)nn2[C@@H]1O[C@H](CO)[C@@H](O)[C@H]1O | 32.5 µM | > 64 µM |  | 1 | 32 µM | > 64 µM |
| Nc1ncnc2c1c(-c1ccc(C(F)(F)F)cc1)nn2[C@@H]1O[C@H](CO)[C@@H](O)[C@H]1O | 57 µM | > 64 µM | > 10 | > 1 | > 64 µM | 6.34 µM |
| Cc1nn([C@@H]2O[C@H](CO)[C@@H](O)[C@H]2O)c2ncnc(N)c12 | 32.7 µM | 57.5 µM | 12 | 1 | 40 µM | 4.68 µM |
| Nc1ncnc2[nH]ncc12 | 0.18 µM | 2.46 µM | 5 | > 355 | > 64 µM | 0.57 µM |
| Nc1ncnc2c1c(C#Cc1ccccc1)nn2[C@@H]1O[C@H](CO)[C@@H](O)[C@H]1O | 49.4 µM | > 64 µM | > 2 | > 1 | > 64 µM | 29.4 µM |
| Nc1ncnc2c1c(Br)nn2[C@@H]1O[C@H](CO)[C@@H](O)[C@H]1O | 29.4 µM | > 64 µM | > 15 | > 2 | > 64 µM | 4.37 µM |
| C=C(C)c1nn([C@@H]2O[C@H](CO)[C@@H](O)[C@H]2O)c2ncnc(N)c12 | 24.1 µM | 0.35 µM | < 1 | 1 | 32 µM | 29.5 µM |
| Nc1ncnc2c1c(N)nn2[C@@H]1O[C@H](CO)[C@@H](O)[C@H]1O | 6.82 µM | 23 µM | 3 | 1 | 8 µM | 7.64 µM |
| Nc1ncnc2c1c(-c1ccncc1)nn2[C@@H]1O[C@H](CO)[C@@H](O)[C@H]1O | 25.4 µM | > 64 µM | > 3 | > 3 | > 64 µM | 21.5 µM |
| Nc1ncnc2c1c(-c1ccc(Cl)cc1Cl)nn2[C@@H]1O[C@H](CO)[C@@H](O)[C@H]1O | 52.8 µM | > 64 µM | > 11 | > 1 | > 64 µM | 6.06 µM |
| Nc1ncnc2c1c(-c1ccc(Cl)cc1)nn2[C@H]1C[C@H](O)[C@@H](CO)O1 | ≥ 32.5 µM | > 64 µM | > 22 | 1 | ≥ 32 µM | 2.49 µM |
| Nc1ncnc2c1c(C(F)F)nn2[C@@H]1O[C@H](CO)[C@@H](O)[C@H]1O | 0.25 µM | 2.42 µM | < 1 | 1 | 0.25 µM | 8.3 µM |
| C=Cc1nn([C@@H]2O[C@H](CO)[C@@H](O)[C@H]2O)c2ncnc(N)c12 | 12.7 µM | > 64 µM |  | 3 | 32 µM | > 64 µM |
| CNc1nn([C@@H]2O[C@H](CO)[C@@H](O)[C@H]2O)c2ncnc(N)c12 | 50.8 µM | > 64 µM |  | > 1 | > 64 µM | > 64 µM |
